Data set [1] in a line: MTT cell viability assay, U-937. The format is cell-based. To be noted: human, U-937 cells (monocytes). In outline:
(§1)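 Test compound, dissolved in DMSO, was added and cells were cultured for 72 h (37 °C, 5% CO2), three wells per concentration, with untreated cells as control. Then 1% MTT was added for 4 h, DMSO added and mixed 15 min, and OD read at 570 nm.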
For orientation: Tetrazolium dyes change colour on reduction, which living cells bring about.

Data set [2] is described as follows: MTT cell viability assay, MT-4. The format is cell-based. The settings on record: human, MT-4 cells. Summed up:
as §1

Data set [3] deals with E. coli/pRAC-gfp. To be noted: for The value of the fluorescence of GFP synthesized in biosensor cells, Biosensor E. coli/pRAC-gfp: 150 μM compound in culture medium, 1.5 h; for Toxic and mutagenic effects on indicator cells E. coli/pRAC-gfp (in words): 150 μM.
Data set [4] deals with E. coli/pET36b-gfp. The settings on record: for The value of the fluorescence of GFP synthesized in biosensor cells, Biosensor E. coli/pET36b-gfp: 150 μM compound in culture medium, IPTG 1 mM; for Toxic and mutagenic effects on indicator cells E. coli/pET36b-gfp (in words): 150 μM.
Data set [5] concerns E. coli/pRAC-gfp. In words: microbe, parasite or virus in culture. To be noted: Escherichia coli, read-out: Inhibition/induction of the synthesis of the reporter protein GFP, E. coli/pRAC-gfp.
Data set [6] deals with E. coli/pET36b-gfp. In words: microbe, parasite or virus in culture. To be noted: Escherichia coli, read-out: Inhibition/induction of the synthesis of the reporter protein GFP, E. coli/pET36b-gfp.
In data set [7] the test system is MDCK cells. The settings on record: 48 h, MTT.

As usually defined, the IC50 is the concentration at which inhibition is half-maximal. Low values mean higher potency, high ones lower potency.

Structures are written as SMILES. Several values for one entry are separate records, joined by “and”; a condition that tells them apart may be missing. Identical values can stand only once.

As to `CC[N+](C)(CC)CC/N=C1\C[C@H]2CC[C@]1(C)C2(C)C` [Compound 4a, N,N-Diethyl-N-methyl-2-((E)-((1R,4R)-1,7,7-trimethylbicyclo[2.2.1]heptan-2-ylidene)amino)ethanaminium iodide], the values for the half-maximal inhibitory concentration (IC50) at 72 h in data set [1] and in data set [2] were 58.6 ± 4.6 µM and over 100 µM, respectively. The “The value of the fluorescence of GFP synthesized in biosensor cells, Biosensor E. coli/pRAC-gfp” value (“The value … Biosensor E. coli/pRAC-gfp” for short) in data set [3] came to 189.21 ± 17.7 conventional units. Moreover, the “The value of the fluorescence of GFP synthesized in biosensor cells, Biosensor E. coli/pET36b-gfp” value (shortened to “The value … Biosensor E. coli/pET36b-gfp”) in data set [4] is recorded as 535.72 ± 307 conventional units. Besides, the inhibition at 150 µM in data set [5] and in data set [6] was under 20% throughout.

For the compound `CC[N+](CC)(CC)CC/N=C1\C[C@H]2CC[C@]1(C)C2(C)C` [Compound 4b, N,N,N-Triethyl-2-((E)-((1R,4R)-1,7,7-trimethylbicyclo[2.2.1]heptan-2-ylidene)amino)ethanaminium bromide], the IC50 at 72 h in data set [1] and in data set [2] was over 100 µM each time. Besides, the “Toxic and mutagenic effects on indicator cells E. coli/pRAC-gfp (in words)” value in data set [3] is reported as “neither toxic nor mutagenic effects”. The “The value … Biosensor E. coli/pRAC-gfp” value in data set [3] turned out to be 176.9 ± 16.9 conventional units. For the same compound, in data set [4], the “Toxic and mutagenic effects on indicator cells E. coli/pET36b-gfp (in words)” value is recorded as “neither toxic nor mutagenic effects”. For the same compound, the “The value … Biosensor E. coli/pET36b-gfp” value in data set [4] was 547.9 ± 40.8 conventional units. For the same compound, the inhibition at 150 µM in data set [5] and in data set [6] was under 20% in each case.

With `CC[N+](CC)(CCCCCCCC[N+](CC)(CC)CC/N=C1\C[C@H]2CC[C@]1(C)C2(C)C)CC/N=C1\C[C@H]2CC[C@]1(C)C2(C)C` [Compound 3c, N^1,N^1,N^8,N^8-Tetraethyl-N^1,N^8-bis(2-((E)-((1R,4R)-1,7,7-trimethylbicyclo[2.2.1]heptan-2-ylideneamino)ethyl)octane-1,8-diaminium bromide], the values for the IC50 at 72 h in data set [1] and in data set [2] were 67.2 ± 5.9 µM and 69.8 ± 2.7 µM, respectively.

Regarding `CC[N+](CC)(CC/N=C1\C[C@H]2CC[C@]1(C)C2(C)C)Cc1ccc(C[N+](CC)(CC)CC/N=C2\C[C@H]3CC[C@]2(C)C3(C)C)cc1` [Compound 3g, (R,R,E)-N,N′-(1,4-Phenylenebis(methylene))bis(N,N-diethyl-2-((E)-((1R,4R)-1,7,7-trimethylbicyclo[2.2.1]heptan-2-ylidene)amino)ethanaminium) bromide], the IC50 at 72 h in data set [1] was 54.9 ± 2.6 µM; in data set [2], 40.5 ± 3 µM. Also, the “Toxic and mutagenic effects on indicator cells E. coli/pRAC-gfp (in words)” value in data set [3] is “neither toxic nor mutagenic effects”. Moreover, the “The value … Biosensor E. coli/pRAC-gfp” value in data set [3] is on record as 170.87 ± 8.9 conventional units. Further, in data set [4], the “Toxic and mutagenic effects on indicator cells E. coli/pET36b-gfp (in words)” value is on record as “neither toxic nor mutagenic effects”. Also, in data set [4], the “The value … Biosensor E. coli/pET36b-gfp” value was 466.46 ± 4.1 conventional units. The inhibition at 150 µM in data set [5] and in data set [6] was under 20% in each case.

Consider `CC[N+](CC)(CCCCCC[N+](CC)(CC)CC/N=C1\C[C@H]2CC[C@]1(C)C2(C)C)CC/N=C1\C[C@H]2CC[C@]1(C)C2(C)C` [Compound 3b, N^1,N^1,N^6,N^6-Tetraethyl-N^1,N^6-bis(2-((E)-((1R,4R)-1,7,7-trimethylbicyclo[2.2.1]heptan-2-ylidene)amino)ethyl)hexane-1,6-diaminium bromide], for which the IC50 at 72 h in data set [2] worked out at 48.3 ± 3.2 µM. Moreover, in data set [7], the “CTD50, cytotoxic concentration; the concentration leading to 50% death of cells” value was 1712 µM and 1712.3 ± 169.8 µM. In data set [3], the “Toxic and mutagenic effects on indicator cells E. coli/pRAC-gfp (in words)” value was “neither toxic nor mutagenic effects”; the “The value … Biosensor E. coli/pRAC-gfp” value is 186.2 ± 22.9 conventional units. Further, in data set [4], the “Toxic and mutagenic effects on indicator cells E. coli/pET36b-gfp (in words)” value is recorded as “neither toxic nor mutagenic effects”; the “The value … Biosensor E. coli/pET36b-gfp” value is given as 495.5 ± 15.2 conventional units. For the same compound, the inhibition at 150 µM in data set [5] was under 20%. Also, the inhibition at 150 µM in data set [6] was under 20%.

`CC[N+](CC)(CCCCC[N+](CC)(CC)CC/N=C1\C[C@H]2CC[C@]1(C)C2(C)C)CC/N=C1\C[C@H]2CC[C@]1(C)C2(C)C` [Compound 3a, N^1,N^1,N^5,N^5-Tetraethyl-N^1,N^5-bis(2-((E)-((1R,4R)-1,7,7-trimethylbicyclo[2.2.1]heptan-2-ylidene)amino)ethyl)pentane-1,5-diaminium bromide]: the IC50 at 72 h in data set [1] amounted to 95.8 ± 5.6 µM. The IC50 at 72 h in data set [2] came out at 57.5 ± 3.8 µM. In data set [3], the “Toxic and mutagenic effects on indicator cells E. coli/pRAC-gfp (in words)” value was “neither toxic nor mutagenic effects”; the “The value … Biosensor E. coli/pRAC-gfp” value came to 168.9 ± 13.5 conventional units. In data set [4], the “Toxic and mutagenic effects on indicator cells E. coli/pET36b-gfp (in words)” value is reported as “neither toxic nor mutagenic effects”; the “The value … Biosensor E. coli/pET36b-gfp” value stood at 546.9 ± 65.6 conventional units. Further, the inhibition at 150 µM in data set [5] is under 20%. In addition, the inhibition at 150 µM in data set [6] is under 20%.

Consider `CC[N+](CC)(CCCCCCCCC[N+](CC)(CC)CC/N=C1\C[C@H]2CC[C@]1(C)C2(C)C)CC/N=C1\C[C@H]2CC[C@]1(C)C2(C)C` [Compound 3d, N^1,N^1,N^9,N^9-Tetraethyl-N^1,N^9-bis(2-((E)-((1R,4R)-1,7,7-trimethylbicyclo[2.2.1]heptan-2-ylidene)amino)ethyl)nonane-1,9-diaminium bromide], for which, in data set [1], the IC50 at 72 h was 58.6 ± 3.4 µM. This compound showed an IC50 at 72 h in data set [2] of 66 ± 5.3 µM. Further, in data set [3], the “Toxic and mutagenic effects on indicator cells E. coli/pRAC-gfp (in words)” value was “highly toxic”; the “The value … Biosensor E. coli/pRAC-gfp” value turned out to be 95.9 ± 4.3 conventional units. Further, in data set [4], the “Toxic and mutagenic effects on indicator cells E. coli/pET36b-gfp (in words)” value was “highly toxic”; the “The value … Biosensor E. coli/pET36b-gfp” value was found to be 172.3 ± 6.2 conventional units.

In the case of `CC[N+](CC)(CCCCCCCCCC[N+](CC)(CC)CC/N=C1\C[C@H]2CC[C@]1(C)C2(C)C)CC/N=C1\C[C@H]2CC[C@]1(C)C2(C)C` [Compound 3e, N^1,N^1,N^10,N^10-Tetraethyl-N^1,N^10-bis(2-((E)-((1R,4R)-1,7,7-trimethylbicyclo[2.2.1]heptan-2-ylidene)amino)ethyl)decane-1,10-diaminium bromide], the IC50 at 72 h in data set [1] was found to be 53.6 ± 2.2 µM. The compound further gave an IC50 at 72 h in data set [2] of 66.1 ± 4.4 µM. Also, in data set [3], the “Toxic and mutagenic effects on indicator cells E. coli/pRAC-gfp (in words)” value is “highly toxic”; the “The value … Biosensor E. coli/pRAC-gfp” value is reported as 56.9 ± 3.1 conventional units. Besides, in data set [4], the “Toxic and mutagenic effects on indicator cells E. coli/pET36b-gfp (in words)” value is “highly toxic”; the “The value … Biosensor E. coli/pET36b-gfp” value was 110.7 ± 7.2 conventional units.

Turning to `CCN(CC)CC/N=C1\C[C@H]2CC[C@]1(C)C2(C)C` [Compound 2, (E)-N^1,N^1-Diethyl-N^2-((1R,4R)-1,7,7-trimethylbicyclo[2.2.1]heptan-2-ylidene)ethane-1,2-diamine], in data set [3], the “Toxic and mutagenic effects on indicator cells E. coli/pRAC-gfp (in words)” value is “neither toxic nor mutagenic effects”; the “The value … Biosensor E. coli/pRAC-gfp” value is 171.4 ± 14.5 conventional units. Besides, in data set [4], the “Toxic and mutagenic effects on indicator cells E. coli/pET36b-gfp (in words)” value was “neither toxic nor mutagenic effects”; the “The value … Biosensor E. coli/pET36b-gfp” value was 512.7 ± 32.4 conventional units. Further, the inhibition at 150 µM in data set [5] is under 20%. The inhibition at 150 µM in data set [6] was under 20%.

The compound `CC[N+](CC)(CCCCCCCCCCCC[N+](CC)(CC)CC/N=C1\C[C@H]2CC[C@]1(C)C2(C)C)CC/N=C1\C[C@H]2CC[C@]1(C)C2(C)C` [Compound 3f, N^1,N^1,N^12,N^12-Tetraethyl-N^1,N^12-bis(2-((E)-((1R,4R)-1,7,7-trimethylbicyclo[2.2.1]heptan-2-ylidene)amino)ethyl)dodecane-1,12-diaminium bromide] came in with an IC50 at 72 h in data set [1] of 15.9 ± 1.1 µM. In data set [2], this compound displayed a concentration for half-maximal inhibition (IC50) at 72 h of 40.4 ± 3.9 µM. For the same compound, in data set [3], the “Toxic and mutagenic effects on indicator cells E. coli/pRAC-gfp (in words)” value is listed as “highly toxic”; the “The value … Biosensor E. coli/pRAC-gfp” value was found to be 49.3 ± 2.1 conventional units. In data set [4], the “Toxic and mutagenic effects on indicator cells E. coli/pET36b-gfp (in words)” value is on record as “highly toxic”; the “The value … Biosensor E. coli/pET36b-gfp” value turned out to be 51.3 ± 4.6 conventional units.

Take `CC[N+](CC)(CCCCCCCC[N+](CC)(CC)CC/N=C1\C[C@H]2CC[C@]1(C)C2(C)C)CC/N=C1\C[C@H]2CC[C@]1(C)C2(C)C` [Compound 3c]: the “CTD50, cytotoxic concentration; the concentration leading to 50% death of cells” value in data set [7] came out at 552.5 ± 49.1 µM. For the same compound, in data set [3], the “Toxic and mutagenic effects on indicator cells E. coli/pRAC-gfp (in words)” value is reported as “highly toxic”; the “The value … Biosensor E. coli/pRAC-gfp” value was determined as 81.7 ± 3.6 conventional units. Also, in data set [4], the “Toxic and mutagenic effects on indicator cells E. coli/pET36b-gfp (in words)” value was “highly toxic”; the “The value … Biosensor E. coli/pET36b-gfp” value stood at 165.5 ± 8.1 conventional units.

The values are drawn from article PMC7126328 (Bioorganic & Medicinal Chemistry, 2013).
